In ChEMBL document CHEMBL2412964, “Discovery of novel tetrahydro-pyrazolo [4,3-c] pyridines for the treatment of neuropathic pain: synthesis and neuropharmacology” (Eur J Med Chem, 2013):

How the values were obtained:
Rattus norvegicus [1] = experiment: Antinociceptive activity in Wistar rat chronic constriction injury model assessed as reversal of tactile allodynia at 100 mg/kg, ip after 30 mins (reference value: 3.4 +/- 0.8%); type: functional; details: route intraperitoneal
Rattus norvegicus [2] = experiment: Antinociceptive activity in ip dosed Wistar rat partial sciatic nerve ligation model assessed as reversal of tactile allodynia after 120 mins; type: functional; details: 2 h
How it was run: (§1)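 Wistar rats (200–250 g) with nerve injury, compounds i.p. in 30% v/v PEG 400; dose–response curves in each sensory test (spontaneous pain and cold allodynia as paw withdrawal duration; tactile allodynia and hyperalgesia as withdrawal threshold). ED50 linearly interpolated between doses just above and below 50% response; time of peak effect recorded.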

Cannabinoid receptor 2 = molecular target: T1, Cannabinoid receptor 2 (Rattus norvegicus, UniProt Q9QZN9); experiment: Displacement of [3H]CP55940 from CB2 receptor in rat spleen homogenate after 90 mins; type: tissue-based
T1 sequence (Q9QZN9 whole entry): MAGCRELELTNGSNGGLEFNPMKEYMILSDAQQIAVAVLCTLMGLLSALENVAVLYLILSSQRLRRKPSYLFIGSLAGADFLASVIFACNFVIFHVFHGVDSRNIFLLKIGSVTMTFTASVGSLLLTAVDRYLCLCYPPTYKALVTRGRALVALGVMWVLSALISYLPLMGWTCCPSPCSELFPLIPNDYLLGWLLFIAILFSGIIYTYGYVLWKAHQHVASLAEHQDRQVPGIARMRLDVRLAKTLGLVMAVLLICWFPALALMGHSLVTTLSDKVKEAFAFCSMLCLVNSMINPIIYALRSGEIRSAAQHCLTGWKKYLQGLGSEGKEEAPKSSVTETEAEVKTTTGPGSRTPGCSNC
How it was run: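 Rat brain (CB1) or spleen (CB2) membranes, homogenized in tris/NaCl/MgCl2 pH 7.4, competed against 0.5 nM [3H]CP55940 in 50 mM Tris-HCl, 2 mM EDTA, 5 mM MgCl2, 0.2 mg/mL BSA, pH 7.4; 90 min incubation. Nonspecific binding with 1 µM WIN (CB1) or 1 µM SR144528 (CB2); triplicates averaged.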

[3] = molecular target: Cathepsin S (Homo sapiens) (UniProt P25774); experiment: Inhibition of human recombinant cathepsin S using Z-Val-Val-Arg-AMC as substrate at 50 uM preincubated for 10 mins prior to substrate addition measured after 30 mins by fluorescence spectrophotometric analysis relative to control
Rattus norvegicus [4] = experiment: Antinociceptive activity in Wistar rat chronic constriction injury model assessed as reversal of mechanical allodynia at 100 mg/kg, ip after 30 mins (reference value: 4.7 +/- 2.1%); type: functional; details: route intraperitoneal
Rattus norvegicus [5] = experiment: Antinociceptive activity in ip dosed Wistar rat chronic constriction injury model assessed as reversal of cold allodynia after 60 mins; type: functional; details: 1 h; how it was run: as §1
Rattus norvegicus [6] = experiment: Antinociceptive activity in ip dosed Wistar rat partial sciatic nerve ligation model assessed as reversal of cold allodynia after 60 mins; type: functional; details: 1 h; how it was run: as §1
Rattus norvegicus [7] = experiment: Antinociceptive activity in Wistar rat partial sciatic nerve ligation model assessed as reversal of spontaneous pain response at 100 mg/kg, ip after 30 mins (reference value: 3.2 +/- 0.3%); type: functional; details: route intraperitoneal
Mus musculus [8] = experiment: Neurotoxicity in Swiss albino mouse assessed as minimal motor impairment at 300 mg/kg after 0.5 hrs by rotarod test; type: toxicity, organism-based; parameters: dose 300 mg/kg; details: in vivo
How it was run: (§2)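 Swiss albino mice of either sex, 20-25 g, dosed at 30, 100 and 300 mg/kg, three per group. Minimal motor impairment scored by rotarod at 0.5 and 4.0 h after dosing. Reported value is the lowest dose giving impairment in half or more of the mice.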

Rattus norvegicus [9] = experiment: Antinociceptive activity in ip dosed Wistar rat chronic constriction injury model assessed as reversal of mechanical allodynia after 60 mins; type: functional; details: 1 h; how it was run: as §1
Rattus norvegicus [10] = experiment: Antinociceptive activity in ip dosed Wistar rat chronic constriction injury model assessed as reversal of tactile allodynia after 60 mins; type: functional; details: 1 h; how it was run: as §1
Rattus norvegicus [11] = organism: Rattus norvegicus; experiment: Neuroprotective activity in Wistar rat chronic constriction injury model assessed as inhibition of nitric oxide production in brain after 2 hrs by Griess method relative to control; type: functional
How it was run: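 Wistar rats of either sex (200-250 g) with chronic constriction of the left sciatic nerve. On day 9 post-injury, compound given i.p. in 30% v/v PEG 400; tissue taken 2 h after dosing. Nitrate reduced to nitrite, nitrite measured colorimetrically with Griess reagent against a standard curve. Results expressed as percentage of vehicle-treated control; n = 4.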

Mus musculus [12] = experiment: Antiinflammatory activity in Swiss albino mouse assessed as inhibition of LPS-induced TNFalpha production at 100 mg/kg, ip administered 30 mins prior to LPS-challenge measured after 90 mins by ELISA relative to control; type: functional; details: route intraperitoneal
How it was run: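 Swiss albino mice (20–25 g, either sex) dosed i.p. with 100 mg/kg in 10 mL/kg; LPS 1.0 mg/kg in sterile PBS i.p. given 30 min later. Blood taken 90 min after LPS, plasma TNF measured by ELISA, expressed as % inhibition versus vehicle-treated control; n = 4, one-way ANOVA with Dunnett's test.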

Rattus norvegicus [13] = experiment: Antinociceptive activity in ip dosed Wistar rat chronic constriction injury model assessed as reversal of spontaneous pain response after 60 mins; type: functional; details: 1 h; how it was run: as §1
Rattus norvegicus [14] = experiment: Antinociceptive activity in Wistar rat chronic constriction injury model assessed as reversal of spontaneous pain response at 100 mg/kg, ip after 120 mins (reference value: 4.5 +/- 0.2%); type: functional; details: route intraperitoneal
Mus musculus [15] = experiment: Neurotoxicity in Swiss albino mouse assessed as minimal motor impairment at 300 mg/kg after 4 hrs by rotarod test; type: toxicity, organism-based; parameters: dose 300 mg/kg; details: in vivo; how it was run: as §2
Rattus norvegicus [16] = experiment: Antinociceptive activity in Wistar rat partial sciatic nerve ligation model assessed as reversal of mechanical allodynia at 100 mg/kg, ip after 120 mins (reference value: 2.9 +/- 0.3%); type: functional; details: route intraperitoneal
Rattus norvegicus [17] = experiment: Antinociceptive activity in Wistar rat chronic constriction injury model assessed as reversal of cold allodynia at 100 mg/kg, ip after 120 mins (reference value: 5.4 +/- 1.9%); type: functional; details: route intraperitoneal
Mus musculus [18] = experiment: Anticonvulsant activity in ip dosed Swiss albino mouse assessed as protection against picrotoxin-induced seizure administered 30 mins prior to picrotoxin-challenge measured after 4 hrs; type: functional; details: read-out: MED
How it was run: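 Mice, either sex, 20-25 g, given compound i.p. at 30, 100 and 300 mg/kg. Thirty minutes later, picrotoxin 3.15 mg/kg was injected s.c. in 0.01 mL/g body weight. Animals were isolated and watched for 45 min for a threshold convulsion, and protection was scored as its absence. Examined at 0.5 and 4 h. Value reported is the minimum dose active in half or more of the mice (n = 3).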

Rattus norvegicus [19] = experiment: Antinociceptive activity in ip dosed Wistar rat partial sciatic nerve ligation model assessed as reversal of cold allodynia after 30 mins; type: functional; details: 0.5 h; how it was run: as §1
Rattus norvegicus [20] = experiment: Antinociceptive activity in ip dosed Wistar rat chronic constriction injury model assessed as reversal of cold allodynia after 30 mins; type: functional; details: 0.5 h; how it was run: as §1
Rattus norvegicus [21] = experiment: Antinociceptive activity in ip dosed Wistar rat chronic constriction injury model assessed as reversal of spontaneous pain response after 30 mins; type: functional; details: 0.5 h; how it was run: as §1
Rattus norvegicus [22] = experiment: Antinociceptive activity in ip dosed Wistar rat chronic constriction injury model assessed as reversal of mechanical allodynia after 30 mins; type: functional; details: 0.5 h; how it was run: as §1
Rattus norvegicus [23] = experiment: Antinociceptive activity in ip dosed Wistar rat chronic constriction injury model assessed as reversal of tactile allodynia after 30 mins; type: functional; details: 0.5 h; how it was run: as §1
Rattus norvegicus [24] = experiment: Antinociceptive activity in ip dosed Wistar rat partial sciatic nerve ligation model assessed as reversal of tactile allodynia after 60 mins; type: functional; details: 1 h; how it was run: as §1
Rattus norvegicus [25] = experiment: Antinociceptive activity in ip dosed Wistar rat partial sciatic nerve ligation model assessed as reversal of tactile allodynia after 30 mins; type: functional; details: 0.5 h; how it was run: as §1

Sequence of Cathepsin S (Homo sapiens) (P25774 115-331 limits assumed): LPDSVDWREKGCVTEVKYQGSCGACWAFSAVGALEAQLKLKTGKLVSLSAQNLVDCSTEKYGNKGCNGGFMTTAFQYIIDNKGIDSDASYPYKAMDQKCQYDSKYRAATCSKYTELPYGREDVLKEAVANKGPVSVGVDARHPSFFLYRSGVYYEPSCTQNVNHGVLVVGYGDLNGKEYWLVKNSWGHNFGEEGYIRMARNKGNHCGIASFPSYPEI

Compound	Activity (Rattus norvegicus [1])	IC50 (Cannabinoid receptor 2)	inhibition [3]	Activity (Rattus norvegicus [4])	ED50 (Rattus norvegicus [5])	ED50 (Rattus norvegicus [6])	Activity (Rattus norvegicus [7])	Activity (Mus musculus [8])	ED50 (Rattus norvegicus [9])	inhibition (INH) (Rattus norvegicus [11])	inhibition in vivo at 100 mg/kg (Mus musculus [12])	ED50 (Rattus norvegicus [13])	Activity (Rattus norvegicus [14])	Activity (Mus musculus [15])	Activity (Rattus norvegicus [16])	Activity (Rattus norvegicus [17])	minimal effective dose (Mus musculus [18])	ED50 (Rattus norvegicus [23])	further results
CCN1CCc2c(c(C(C)(C)C)nn2C(=O)Nc2ccc(C)cc2C)C1	69.7%	> 1000 nM	12.1%	93.8%	29.8 mg/kg	44.4 mg/kg	89.9%	Non-toxic	25.7 mg/kg	12.5%	58.9%	15.5 mg/kg	89.5%	Non-toxic	46.3%	40.4%	–	–	ED50 (Rattus norvegicus [2]): 36.1 mg/kg; ED50 (Rattus norvegicus [10]): 23.4 mg/kg
CCN1CCc2c(c(C(C)(C)C)nn2C(=O)Nc2ccc(Br)cc2)C1	66.7%	> 1000 nM	39.9%	81.9%	–	–	90.4%	Non-toxic	–	16.4%	86.4%	–	83.2%	Non-toxic	41.1%	56.9%	100 mg/kg	23.8 mg/kg	ED50 (Rattus norvegicus [19]): 68 mg/kg; ED50 (Rattus norvegicus [20]): 41.4 mg/kg; ED50 (Rattus norvegicus [21]): 27.3 mg/kg; ED50 (Rattus norvegicus [22]): 37.3 mg/kg; ED50 (Rattus norvegicus [24]): 37.5 mg/kg
CCN1CCc2c(c(C(C)(C)C)nn2C(=O)Nc2c(C)cccc2C)C1	90.1%	> 1000 nM	34.1%	69.4%	37.4 mg/kg	65.8 mg/kg	93.9%	Non-toxic	38.3 mg/kg	15.3%	77.6%	10.4 mg/kg	88.5%	Non-toxic	50%	18.8%	100 mg/kg	21.7 mg/kg	ED50 (Rattus norvegicus [25]): 24.9 mg/kg
